These results are taken from ChEMBL document CHEMBL4033737, “Anti-mycobacterial alkaloids, cyclic 3-alkyl pyridinium dimers, from the Indonesian marine sponge Haliclona sp” (2017).

Usually inhibition stands for the percentage by which the read-out fell short of the control.

Where a name gives a salt, the structure may show the parent alone. Active and inactive are the calls of the source. No cut-off for these calls is given here.

For assay [1], the system named is Mycolicibacterium smegmatis. Briefly: Antibacterial activity against Mycobacterium smegmatis NBRC 3207 at 1 ug/disc incubated at 37 degC for 2 days by paper disc method. It counts as functional. In outline:
(§1)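 M. smegmatis NBRC 3207 kept as 20% glycerol stock at -80°C. Grown in Middlebrook 7H9 with 0.05% polysorbate 80, 0.5% glycerol and 10% OADC at 37°C for 2 days, then adjusted to 1.0×10^8 CFU/mL and spread on the same medium with 1.5% agar. Sample in CH3OH dried onto 6 mm discs, plated at 37°C for 2 days, inhibition zone read (mm). Controls: streptomycin sulfate 5 µg/disc, CH3OH.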

In assay [2] the test system is Mycolicibacterium smegmatis. Description: Antibacterial activity against Mycobacterium smegmatis NBRC 3207 at 5 ug/disc incubated at 37 degC for 2 days by paper disc method. It counts as functional. The conditions noted are these: for zone of inhibition at 5 µg/disc: NBRC 3207, 48 h, read-out: IZ. A digest of the protocol: as §1
The test system of assay [3] is Mycolicibacterium smegmatis. Description: Antibacterial activity against Mycobacterium smegmatis NBRC 3207 at 10 ug/disc incubated at 37 degC for 2 days by paper disc method. In kind it is functional. The note with it: NBRC 3207, 48 h, read-out: IZ. A digest of the protocol: as §1
For assay [4], the system named is Mycolicibacterium smegmatis. Briefly: Antibacterial activity against Mycobacterium smegmatis NBRC 3207 incubated at 37 degC for 2 days by paper disc method. It counts as functional. A digest of the protocol:
as §1

For assay [5], the target named is Dual specificity protein phosphatase 3 (Homo sapiens) (UniProt P51452). Briefly: Inhibition of VHR (unknown origin) at 17 uM pre-incubated for 10 mins before pNPP substrate addition and measured after 30 mins. A digest of the protocol:
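Enzyme at 1.0 µg/mL stock, in 50 mM citrate buffer pH 6.0 with 0.1 M NaCl, 1 mM DTT and 1 mM EDTA. Sample in methanol preincubated 10 min at 37°C. pNPP (4.0 mM stock) then added, 30 min at 37°C, stopped with NaOH. Absorbance read at 405 nm. % inhibition from blank- and no-sample-control-corrected readings. Three duplicate experiments. Oleanolic acid positive control.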

Assay [6] has the same target. Briefly: Inhibition of VHR (unknown origin) at 18 uM pre-incubated for 10 mins before pNPP substrate addition and measured after 30 mins. A digest of the protocol: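 VHR (1.0 µg/mL stock) in 50 mM citrate buffer pH 6.0 with 0.1 M NaCl, 1 mM DTT and 1 mM EDTA. Sample in CH3OH added, preincubated 10 min at 37°C. pNPP added (4.0 mM stock), 30 min at 37°C, stopped with NaOH, A405 read. % inhibition computed against enzyme-free blank and sample-free control. Three duplicate experiments. Oleanolic acid as positive control.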

Dual specificity protein phosphatase 3 (Homo sapiens), sequence (P51452 whole entry, looked up): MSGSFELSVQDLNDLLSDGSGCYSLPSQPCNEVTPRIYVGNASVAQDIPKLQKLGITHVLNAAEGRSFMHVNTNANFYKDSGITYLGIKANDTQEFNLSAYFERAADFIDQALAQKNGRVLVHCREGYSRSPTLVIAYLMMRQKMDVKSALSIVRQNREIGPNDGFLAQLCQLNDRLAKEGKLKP

`c1cc2c[n+](c1)CCCCCCCCCCCCCCCc1ccc[n+](c1)CCCCCCCCCCCCCC2`: the “inhibition zone (IZ)” value in assay [1] was “inactive”. Besides, the zone of inhibition at 5 µg/disc in assay [2] was determined as 9 mm. In addition, the zone of inhibition at 10 µg/disc in assay [3] was found to be 13 mm. Moreover, the “growth inhibition (GI)” value in assay [4] is “Dose-dependent effect”. Moreover, the inhibition in assay [5] turned out to be 28%.

As for `C1=C/CC[n+]2cccc(c2)CCCCCCCCCCCCCC[n+]2cccc(c2)CCCCCCCCCC/1`, the “inhibition zone (IZ)” value in assay [1] was “inactive”. Moreover, the zone of inhibition at 5 µg/disc in assay [2] was determined as 7 mm. The zone of inhibition at 10 µg/disc in assay [3] is 10 mm. For the same molecule, the “growth inhibition (GI)” value in assay [4] is “Dose-dependent effect”.

Consider `c1cc2c[n+](c1)CCCCCCCCCCCCCc1ccc[n+](c1)CCCCCCCCCCCCC2`, for which the “inhibition zone (IZ)” value in assay [1] and in assay [2] was “inactive” in each case. For the same molecule, the zone of inhibition at 10 µg/disc in assay [3] is 8 mm. For the same molecule, in assay [4], the “growth inhibition (GI)” value was “Dose-dependent effect”.

For the molecule `C1=C/CC[n+]2cccc(c2)CCCCCCCCCCCC[n+]2cccc(c2)CCCCCCCCCC/1`, in assay [1], the “inhibition zone (IZ)” value is “inactive”. Further, the zone of inhibition at 5 µg/disc in assay [2] is 10 mm. In addition, the zone of inhibition at 10 µg/disc in assay [3] came to 17 mm. Further, the “growth inhibition (GI)” value in assay [4] is “Dose-dependent effect”.

As for `c1cc2c[n+](c1)CCCCCCCCCCCCc1ccc[n+](c1)CCCCCCCCCCCC2` [CYCLOSTELLETAMINES A], the “inhibition zone (IZ)” value in assay [1] is “inactive”. Moreover, in assay [2], the zone of inhibition at 5 µg/disc was 9 mm. In assay [3], the zone of inhibition at 10 µg/disc was determined as 14 mm. In assay [4], the “growth inhibition (GI)” value is “Dose-dependent effect”.

With `c1cc2c[n+](c1)CCCCCCCCCCCCCc1ccc[n+](c1)CCCCCCCCCCCC2` [CYCLOSTELLETAMINES B], the “inhibition zone (IZ)” value in assay [1] and in assay [2] was “inactive” each time. Also, the zone of inhibition at 10 µg/disc in assay [3] was 8 mm. Further, the “growth inhibition (GI)” value in assay [4] is “Dose-dependent effect”.

Take `c1cc2c[n+](c1)CCCCCCCCCCCCCCc1ccc[n+](c1)CCCCCCCCCCCCC2` [CYCLOSTELLETAMINES E]: the “inhibition zone (IZ)” value in assay [1] was “inactive”. The zone of inhibition at 5 µg/disc in assay [2] came to 7 mm. The zone of inhibition at 10 µg/disc in assay [3] was determined as 12 mm. Further, the “growth inhibition (GI)” value in assay [4] was “Dose-dependent effect”.

Regarding `c1cc2c[n+](c1)CCCCCCCCCCCCCCc1ccc[n+](c1)CCCCCCCCCCCCCC2` [CYCLOSTELLETAMINES F], the “inhibition zone (IZ)” value in assay [1] was “inactive”. In addition, in assay [2], the zone of inhibition at 5 µg/disc was 8 mm. Also, the zone of inhibition at 10 µg/disc in assay [3] worked out at 12 mm. Also, the “growth inhibition (GI)” value in assay [4] is “Dose-dependent effect”. Further, the inhibition in assay [6] was 38%.

`CN[C@@H]1[C@H](O[C@H]2[C@H](O[C@H]3[C@H](O)[C@@H](O)[C@H](N=C(N)N)[C@@H](O)[C@@H]3N=C(N)N)O[C@@H](C)[C@]2(O)C=O)O[C@@H](CO)[C@H](O)[C@H]1O` [STREPTOMYCIN SULFATE]: the zone of inhibition at 1 µg/disc in assay [1] (NBRC 3207, 48 h, read-out: IZ) was 20 mm. For the same molecule, in assay [2], the zone of inhibition at 5 µg/disc is 35 mm.
